# The source made the active and inactive calls. No cut-off for these calls is given here.
# How the values were obtained:
# MDA-MB-231 [1] = assay: Cytotoxicity against human MDA-MB-231 cells; type: functional
# Procedure, shortened: (§1)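 Tested in the NCI in vitro antitumor screening protocol across a tumor cell line panel. GI₅₀ is the concentration producing a 50% reduction in cell growth.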
# MDA-MB-231 [2] = assay: Cell cycle arrest in human MDA-MB-231 cells assessed as accumulation of 2N cells at 27.0 uM after 72 hrs by flow cytometry; type: functional
# [3] = system: MDA-MB-231 (Homo sapiens); assay: Induction of apoptosis in human MDA-MB-231 cells assessed as induction of caspase 9 activation at 36 uM after 72 hrs by colorimetric assay relative to control
# MDA-MB-231 [4] = assay: Cell cycle arrest in human MDA-MB-231 cells assessed as accumulation of >4N cells at 36.0 uM after 24 hrs by flow cytometry; type: functional
# MDA-MB-231 [5] = assay: Effect on microtubule depolymerization in human MDA-MB-231 cells at 36 uM after 2 hrs; type: functional, cell-based
# Procedure, shortened: (§2)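 MDA-MB-231/ATCC cells grown on glass coverslips (1 × 10⁴ cells) for 24 h, then exposed to 3.6, 9, 18, 27 or 36 µM at 37 °C for 2 h. Fixed in 4% paraformaldehyde, permeabilized with Triton X-100, and immunostained for α-tubulin and ninein with DAPI counterstain. Interphase microtubule networks compared with untreated cells by confocal microscopy.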
# MDA-MB-231 [6] = assay: Cell cycle arrest in human MDA-MB-231 cells assessed as accumulation of 2N cells at 36.0 uM after 24 hrs by flow cytometry; type: functional
# COLO 205 = assay: Cytotoxicity against human COLO205 cells; type: functional; procedure, shortened: as §1
# SNB-19 = assay: Cytotoxicity against human SNB19 cells; type: functional; procedure, shortened: as §1
# MDA-MB-231 [7] = assay: Cell cycle arrest in human MDA-MB-231 cells assessed as accumulation at sub-G1 phase at 3.6 uM after 72 hrs by flow cytometry; type: functional
# RPMI-8226 = assay: Cytotoxicity against human RPMI8226 cells; type: functional; procedure, shortened: as §1
# NCI-H522 = assay: Cytotoxicity against human NCI-H522 cells; type: functional; procedure, shortened: as §1
# UACC-257 = assay: Cytotoxicity against human UACC257 cells; type: functional; procedure, shortened: as §1
# SN12C = assay: Cytotoxicity against human SN12C cells; type: functional; procedure, shortened: as §1
# U-251 = assay: Cytotoxicity against human U251 cells; type: functional; procedure, shortened: as §1
# MDA-MB-231 [8] = assay: Cell cycle arrest in human MDA-MB-231 cells assessed as accumulation of >4N cells at 27.0 uM after 24 hrs by flow cytometry; type: functional
# MDA-MB-231 [9] = assay: Cell cycle arrest in human MDA-MB-231 cells assessed as accumulation at sub-G1 phase at 36.0 uM after 72 hrs by flow cytometry; type: functional
# MDA-MB-435 = assay: Cytotoxicity against human MDA-MB-435 cells; type: functional; procedure, shortened: as §1
# SF-268 = assay: Cytotoxicity against human SF268 cells; type: functional; procedure, shortened: as §1
# MOLT-4 = assay: Cytotoxicity against human MOLT4 cells; type: functional; procedure, shortened: as §1
# MDA-MB-231 [10] = assay: Effect on microtubule depolymerization in human MDA-MB-231 cells assessed as disorganized microtubule cytoskeleton at 9 uM after 2 hrs relative to control; type: functional, cell-based; procedure, shortened: as §2
# MDA-MB-231 [11] = assay: Cell cycle arrest in human MDA-MB-231 cells assessed as accumulation of 4N cells at 27.0 uM after 72 hrs by flow cytometry; type: functional
# MDA-MB-231 [12] = assay: Cell cycle arrest in human MDA-MB-231 cells assessed as accumulation of >4N cells at 9.0 uM after 72 hrs by flow cytometry; type: functional
# Procedure, shortened: (§3)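 MDA-MB-231/ATCC cells were grown in DMEM with 10% fetal bovine serum, […], 1% nonessential amino acids, penicillin and streptomycin at 37 °C in 5% CO₂. They were exposed to 3.6, 9.0, 18, 27 or 36 µM for 24 or 72 h, with colchicine as control. DNA content was then read by flow cytometry, and […] cells were scored.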
# MDA-MB-231 [13] = assay: Cell cycle arrest in human MDA-MB-231 cells assessed as accumulation of 2N cells at 9.0 uM after 72 hrs by flow cytometry; type: functional
# T47D = assay: Cytotoxicity against human T47D cells; type: functional; procedure, shortened: as §1
# HOP-92 = assay: Cytotoxicity against human HOP92 cells; type: functional; procedure, shortened: as §1
# MDA-MB-231 [14] = assay: Cell cycle arrest in human MDA-MB-231 cells assessed as accumulation of >4N cells at 9.0 uM after 24 hrs by flow cytometry; type: functional; procedure, shortened: as §3
# BT-549 = assay: Cytotoxicity against human BT549 cells; type: functional; procedure, shortened: as §1
# TK-10 = assay: Cytotoxicity against human TK10 cells; type: functional; procedure, shortened: as §1
# MDA-MB-231 [15] = assay: Cell cycle arrest in human MDA-MB-231 cells assessed as accumulation of 4N cells at 36.0 uM after 24 hrs by flow cytometry; type: functional
# MDA-MB-231 [16] = assay: Cell cycle arrest in human MDA-MB-231 cells assessed as accumulation of 2N cells at 27.0 uM after 24 hrs by flow cytometry; type: functional
# MDA-MB-231 [17] = assay: Cell cycle arrest in human MDA-MB-231 cells assessed as accumulation of 4N cells at 9.0 uM after 72 hrs by flow cytometry; type: functional
# [18] = Cytotoxicity against human […] cells; type: functional; procedure, shortened: as §1
# MDA-MB-231 [19] = assay: Cell cycle arrest in human MDA-MB-231 cells assessed as accumulation of 2N cells at 9.0 uM after 24 hrs by flow cytometry; type: functional
# MDA-MB-231 [20] = assay: Cell cycle arrest in human MDA-MB-231 cells assessed as accumulation at sub-G1 phase at 3.6 uM after 24 hrs by flow cytometry; type: functional
# MDA-MB-231 [21] = assay: Cell cycle arrest in human MDA-MB-231 cells assessed as accumulation of >4N cells at 18.0 uM after 72 hrs by flow cytometry; type: functional
# MDA-MB-231 [22] = assay: Cell cycle arrest in human MDA-MB-231 cells assessed as accumulation of 2N cells at 18.0 uM after 24 hrs by flow cytometry; type: functional
# MDA-MB-231 [23] = assay: Cell cycle arrest in human MDA-MB-231 cells assessed as accumulation of >4N cells at 3.6 uM after 72 hrs by flow cytometry; type: functional
# MDA-MB-231 [24] = assay: Cell cycle arrest in human MDA-MB-231 cells assessed as accumulation of 4N cells at 18.0 uM after 72 hrs by flow cytometry; type: functional
# [25] = read-out: LC50 (the source's name)
smiles,measurement,setting,value
Nc1ccccc1C#C/C=C\C#Cc1ccccc1C(F)(F)F,GI50,MDA-MB-231 [1],398 nM
same,Activity,MDA-MB-231 [2],6.8%
same,fold change (FC),[3],3.9
same,Activity,MDA-MB-231 [4],36.3%
same,Activity,MDA-MB-231 [5],Active
same,Activity,MDA-MB-231 [6],10.4%
same,GI50,COLO 205,1170 nM
same,TGI,COLO 205,13.8 µM
same,CC50,COLO 205; [25],> 100 µM
same,GI50,SNB-19,11.3 µM
same,TGI,SNB-19,39.9 µM
same,CC50,SNB-19; [25],> 100 µM
same,Activity,MDA-MB-231 [7],47.2%
same,GI50,RPMI-8226,738 nM
same,TGI,RPMI-8226,> 100 µM
same,CC50,RPMI-8226; [25],> 100 µM
same,GI50,NCI-H522,597 nM
same,TGI,NCI-H522,12.2 µM
same,CC50,NCI-H522; [25],51.2 µM
same,GI50,UACC-257,536 nM
same,TGI,UACC-257,23.7 µM
same,CC50,UACC-257; [25],58.4 µM
same,GI50,SN12C,348 nM
same,TGI,SN12C,6.52 µM
same,CC50,SN12C; [25],30.9 µM
same,GI50,U-251,666 nM
same,TGI,U-251,17.5 µM
same,CC50,U-251; [25],45.4 µM
same,Activity,MDA-MB-231 [8],35.3%
same,Activity,MDA-MB-231 [9],69.3%
same,GI50,MDA-MB-435,400 nM
same,TGI,MDA-MB-435,530 nM
same,GI50,SF-268,650 nM
same,TGI,SF-268,19.7 µM
same,CC50,SF-268; [25],64.3 µM
same,GI50,MOLT-4,> 100 µM
same,TGI,MOLT-4,> 100 µM
same,CC50,MOLT-4; [25],> 100 µM
same,Activity,MDA-MB-231 [10],Active
same,Activity,MDA-MB-231 [11],15%
same,Activity,MDA-MB-231 [12],18%
same,Activity,MDA-MB-231 [13],6.8%
same,GI50,T47D,17 µM
same,TGI,T47D,49.6 µM
same,CC50,T47D; [25],> 100 µM
same,GI50,HOP-92,20.4 µM
same,TGI,HOP-92,48.6 µM
same,CC50,HOP-92; [25],> 100 µM
same,Activity,MDA-MB-231 [14],34%
same,GI50,BT-549,699 nM
same,TGI,BT-549,17.3 µM
same,CC50,BT-549; [25],43.4 µM
same,GI50,TK-10,8.3 µM
same,TGI,TK-10,27.9 µM
same,CC50,TK-10; [25],78.4 µM
same,Activity,MDA-MB-231 [15],33.6%
same,Activity,MDA-MB-231 [16],9.3%
same,Activity,MDA-MB-231 [17],21.3%
same,GI50,[18],746 nM
same,TGI,[18],> 100 µM
same,CC50,[18]; [25],> 100 µM
same,Activity,MDA-MB-231 [19],9.3%
same,Activity,MDA-MB-231 [20],23.6%
same,Activity,MDA-MB-231 [21],13%
same,Activity,MDA-MB-231 [22],9.5%
same,Activity,MDA-MB-231 [23],10.3%
same,Activity,MDA-MB-231 [24],17.4%

# Reference: ChEMBL document CHEMBL1149910, “2-(6-aryl-3(Z)-hexen-1,5-diynyl)anilines as a new class of potent antitubulin agents” (J Med Chem, 2008)
